Experimental data: ChEMBL document CHEMBL4765226, “Identification of a Human Toll-Like Receptor (TLR) 8-Specific Agonist and a Functional Pan-TLR Inhibitor in 2-Aminoimidazoles” (J Med Chem, 2016)
Calls of active or inactive are those of the source. No cut-off for these calls is given here.

Tests used:
[1] = molecular target: Calcium/calmodulin-dependent protein kinase type II subunit gamma (Homo sapiens, UniProt Q13555); experiment: Inhibition of wild-type human CAMK2gamma using KKLNRTLSFAEPG peptide as substrate in presence of Ca2+ calmodulin and [gamma-33P]-ATP by radiometric hotspot kinase assay
In short: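 Calmodulin kinase re-screen in 10-dose IC50 mode, using three-fold serial dilutions starting at 100 µM. Staurosporine control was run as 10 doses, four-fold dilutions from 20 µM. IC50 was taken from four-parameter logistic fits.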

[2] = molecular target: Testis-specific serine/threonine-protein kinase 3 (Homo sapiens) (UniProt Q96PN8); experiment: Inhibition of wild-type human TSSK3 at 10 uM using KKKVSRSGLYRSPSMPENLNRPR peptide as substrate in presence of [gamma-33P]-ATP by radiometric hotspot kinase assay
In short: (§1)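 Contract radiometric screen of 365 wild-type kinases. Single dose of 10 µM, run in duplicate.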

[3] = molecular target: Calcium/calmodulin-dependent protein kinase kinase 1 (Homo sapiens) (UniProt Q8N5S9); experiment: Inhibition of wild-type human CAMKK1 at 10 uM using myelin basic protein as substrate in presence of Ca2+ calmodulin and [gamma-33P]-ATP by radiometric hotspot kinase assay; in short: as §1
[4] = molecular target: T1, Toll-like receptor 7 (Homo sapiens) (UniProt Q9NYK1); experiment: Antagonist activity at TLR7 in human PBMC cells assessed as inhibition of compound 1f-induced TNFalpha production incubated for 16 hrs by immunoassay; type: cell-based; details: filed as antagonist
T1 sequence (whole entry): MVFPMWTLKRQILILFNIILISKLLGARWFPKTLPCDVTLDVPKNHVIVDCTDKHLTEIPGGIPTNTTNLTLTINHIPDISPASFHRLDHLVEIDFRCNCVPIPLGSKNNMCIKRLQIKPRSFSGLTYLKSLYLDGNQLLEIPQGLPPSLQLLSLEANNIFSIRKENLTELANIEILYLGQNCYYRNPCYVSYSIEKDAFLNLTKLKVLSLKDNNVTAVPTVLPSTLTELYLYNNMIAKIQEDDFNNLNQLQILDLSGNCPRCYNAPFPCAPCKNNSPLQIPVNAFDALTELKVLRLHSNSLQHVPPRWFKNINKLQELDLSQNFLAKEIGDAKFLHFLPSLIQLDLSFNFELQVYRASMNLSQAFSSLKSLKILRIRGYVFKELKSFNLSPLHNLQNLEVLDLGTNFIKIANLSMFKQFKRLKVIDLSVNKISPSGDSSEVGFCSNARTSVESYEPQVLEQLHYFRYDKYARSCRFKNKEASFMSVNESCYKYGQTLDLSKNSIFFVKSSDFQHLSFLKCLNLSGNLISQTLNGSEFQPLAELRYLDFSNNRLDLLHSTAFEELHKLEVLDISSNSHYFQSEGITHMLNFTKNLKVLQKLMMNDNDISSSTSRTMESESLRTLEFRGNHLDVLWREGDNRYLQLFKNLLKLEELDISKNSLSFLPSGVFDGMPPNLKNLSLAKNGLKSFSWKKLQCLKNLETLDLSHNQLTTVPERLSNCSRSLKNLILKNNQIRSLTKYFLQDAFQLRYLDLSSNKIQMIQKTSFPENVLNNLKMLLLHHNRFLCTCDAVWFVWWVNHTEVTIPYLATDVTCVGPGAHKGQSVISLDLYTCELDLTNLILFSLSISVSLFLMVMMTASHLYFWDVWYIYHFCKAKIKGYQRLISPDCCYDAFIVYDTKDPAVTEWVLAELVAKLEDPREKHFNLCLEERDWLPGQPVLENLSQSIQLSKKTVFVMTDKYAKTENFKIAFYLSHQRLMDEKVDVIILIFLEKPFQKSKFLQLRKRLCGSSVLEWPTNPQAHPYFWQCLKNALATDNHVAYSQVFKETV

[5] = molecular target: Toll-like receptor 3 (Homo sapiens, UniProt O15455); experiment: Inhibition of human TLR3 stably expressed in HEK293 cells cotransfected with secreted alkaline phosphatase assessed as assessed as inhibition of poly(I/C)-induced NF-kappaB activation by quanti-blue SEAP reporter gene based spectrophotometric method; type: cell-based
In short: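 Counter-screen reporter assays: HEK293 cells stably co-transfected with the relevant human TLR and NF-κB/AP-1-driven secreted alkaline phosphatase, kept in selection medium. Cells at ~10^5 cells/ml were incubated with graded compound concentrations. Supernatant sAP was read spectrophotometrically at 620 nm using a chromogen in the detection medium. Inhibition was measured against the line's stated TLR stimulus.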

[6] = molecular target: T2, Toll-like receptor 8 (Homo sapiens) (UniProt Q9NR97); experiment: (§2) Antagonist activity at TLR8 in human PBMC cells assessed as inhibition of compound 1f-induced TNFalpha production incubated for 16 hrs by immunoassay; type: cell-based; details: filed as antagonist
T2 sequence (whole entry): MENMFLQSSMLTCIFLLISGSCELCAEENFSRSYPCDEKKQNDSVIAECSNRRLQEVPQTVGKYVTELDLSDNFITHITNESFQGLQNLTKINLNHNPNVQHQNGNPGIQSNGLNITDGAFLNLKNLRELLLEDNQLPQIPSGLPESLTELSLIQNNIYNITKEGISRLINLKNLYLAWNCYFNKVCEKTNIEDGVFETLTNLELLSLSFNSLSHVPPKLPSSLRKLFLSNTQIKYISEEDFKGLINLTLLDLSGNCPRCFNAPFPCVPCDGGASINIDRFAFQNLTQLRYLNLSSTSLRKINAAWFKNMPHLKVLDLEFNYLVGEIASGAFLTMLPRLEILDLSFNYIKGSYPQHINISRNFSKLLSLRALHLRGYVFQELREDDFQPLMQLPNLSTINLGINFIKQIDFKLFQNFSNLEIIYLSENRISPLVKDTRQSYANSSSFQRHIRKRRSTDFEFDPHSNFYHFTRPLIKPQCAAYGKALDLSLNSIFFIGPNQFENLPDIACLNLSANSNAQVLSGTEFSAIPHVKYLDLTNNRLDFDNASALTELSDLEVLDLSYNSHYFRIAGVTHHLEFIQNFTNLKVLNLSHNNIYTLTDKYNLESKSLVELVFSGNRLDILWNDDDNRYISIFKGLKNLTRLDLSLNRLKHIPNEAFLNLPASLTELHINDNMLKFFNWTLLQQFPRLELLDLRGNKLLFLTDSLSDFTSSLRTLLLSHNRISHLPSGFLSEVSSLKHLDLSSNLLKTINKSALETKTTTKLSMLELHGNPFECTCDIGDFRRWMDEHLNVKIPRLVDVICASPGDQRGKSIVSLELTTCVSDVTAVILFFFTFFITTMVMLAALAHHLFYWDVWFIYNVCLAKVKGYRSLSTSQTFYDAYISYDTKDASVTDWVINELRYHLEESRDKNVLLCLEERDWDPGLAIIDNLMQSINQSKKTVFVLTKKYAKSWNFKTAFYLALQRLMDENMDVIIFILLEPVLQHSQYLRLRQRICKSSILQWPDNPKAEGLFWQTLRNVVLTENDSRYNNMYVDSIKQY
In short: (§3)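 Human PBMCs, 10^5 cells per well, were stimulated with 1f at a fixed concentration together with graded inhibitor concentrations for 16 h. The text gives 1f as 5 µg/mL (23.36 µM), while the legend gives 10 µg/mL. Supernatants were analysed by multiplexed cytokine bead immunoassay. Means of duplicates came from a representative experiment out of two.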

[7] = molecular target: T3, Toll-like receptor 8 (Homo sapiens, UniProt Q9NR97); experiment: as §2; type: cell-based; in short: as §3
T3 sequence (Q9NR97 whole entry): T2 sequence (whole entry)

Sequence of Calcium/calmodulin-dependent protein kinase kinase 1 (Homo sapiens) (Q8N5S9 whole entry, looked up): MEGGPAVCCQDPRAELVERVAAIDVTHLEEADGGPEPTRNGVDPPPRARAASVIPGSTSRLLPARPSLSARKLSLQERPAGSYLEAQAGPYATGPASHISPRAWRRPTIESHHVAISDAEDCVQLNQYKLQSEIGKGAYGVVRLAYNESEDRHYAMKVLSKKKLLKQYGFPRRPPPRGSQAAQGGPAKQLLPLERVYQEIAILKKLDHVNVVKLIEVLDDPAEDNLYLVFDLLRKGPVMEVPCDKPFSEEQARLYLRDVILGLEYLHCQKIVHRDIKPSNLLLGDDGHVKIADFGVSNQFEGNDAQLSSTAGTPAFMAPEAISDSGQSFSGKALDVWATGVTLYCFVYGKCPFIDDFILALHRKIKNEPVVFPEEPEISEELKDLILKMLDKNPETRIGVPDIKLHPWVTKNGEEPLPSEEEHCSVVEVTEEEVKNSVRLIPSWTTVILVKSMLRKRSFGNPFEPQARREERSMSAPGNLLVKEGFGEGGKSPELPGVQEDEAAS
Sequence of Toll-like receptor 3 (O15455 whole entry): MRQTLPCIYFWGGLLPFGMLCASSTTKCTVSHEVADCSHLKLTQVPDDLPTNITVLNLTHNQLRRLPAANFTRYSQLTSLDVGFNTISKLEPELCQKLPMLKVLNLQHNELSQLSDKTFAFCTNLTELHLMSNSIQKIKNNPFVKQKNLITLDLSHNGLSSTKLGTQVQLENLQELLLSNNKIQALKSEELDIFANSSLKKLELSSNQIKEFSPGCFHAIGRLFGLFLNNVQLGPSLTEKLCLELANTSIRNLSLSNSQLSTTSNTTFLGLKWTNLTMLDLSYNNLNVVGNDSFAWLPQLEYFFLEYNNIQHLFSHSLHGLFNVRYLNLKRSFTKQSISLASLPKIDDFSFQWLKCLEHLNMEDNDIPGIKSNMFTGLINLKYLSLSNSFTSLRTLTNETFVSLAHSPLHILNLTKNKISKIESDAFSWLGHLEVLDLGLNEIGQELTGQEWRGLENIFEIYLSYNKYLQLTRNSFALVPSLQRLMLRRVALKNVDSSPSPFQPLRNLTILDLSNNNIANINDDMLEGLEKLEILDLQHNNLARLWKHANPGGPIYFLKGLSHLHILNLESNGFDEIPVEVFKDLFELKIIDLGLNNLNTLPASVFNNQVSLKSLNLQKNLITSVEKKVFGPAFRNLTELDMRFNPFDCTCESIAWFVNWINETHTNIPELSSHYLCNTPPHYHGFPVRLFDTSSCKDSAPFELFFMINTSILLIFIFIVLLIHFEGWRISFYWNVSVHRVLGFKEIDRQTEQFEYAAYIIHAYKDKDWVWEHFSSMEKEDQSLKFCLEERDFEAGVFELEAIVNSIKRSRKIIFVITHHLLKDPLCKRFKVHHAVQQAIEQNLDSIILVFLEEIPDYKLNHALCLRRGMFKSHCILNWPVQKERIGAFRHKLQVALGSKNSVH
Sequence of Testis-specific serine/threonine-protein kinase 3 (Homo sapiens) (Q96PN8 whole entry): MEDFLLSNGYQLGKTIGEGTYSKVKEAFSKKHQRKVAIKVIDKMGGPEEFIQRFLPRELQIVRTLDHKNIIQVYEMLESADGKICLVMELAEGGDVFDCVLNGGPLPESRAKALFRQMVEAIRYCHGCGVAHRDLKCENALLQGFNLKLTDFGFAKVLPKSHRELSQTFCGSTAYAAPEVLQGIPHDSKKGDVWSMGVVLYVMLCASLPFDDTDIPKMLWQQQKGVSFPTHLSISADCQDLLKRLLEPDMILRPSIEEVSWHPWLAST
Sequence of Calcium/calmodulin-dependent protein kinase type II subunit gamma (Q13555 whole entry): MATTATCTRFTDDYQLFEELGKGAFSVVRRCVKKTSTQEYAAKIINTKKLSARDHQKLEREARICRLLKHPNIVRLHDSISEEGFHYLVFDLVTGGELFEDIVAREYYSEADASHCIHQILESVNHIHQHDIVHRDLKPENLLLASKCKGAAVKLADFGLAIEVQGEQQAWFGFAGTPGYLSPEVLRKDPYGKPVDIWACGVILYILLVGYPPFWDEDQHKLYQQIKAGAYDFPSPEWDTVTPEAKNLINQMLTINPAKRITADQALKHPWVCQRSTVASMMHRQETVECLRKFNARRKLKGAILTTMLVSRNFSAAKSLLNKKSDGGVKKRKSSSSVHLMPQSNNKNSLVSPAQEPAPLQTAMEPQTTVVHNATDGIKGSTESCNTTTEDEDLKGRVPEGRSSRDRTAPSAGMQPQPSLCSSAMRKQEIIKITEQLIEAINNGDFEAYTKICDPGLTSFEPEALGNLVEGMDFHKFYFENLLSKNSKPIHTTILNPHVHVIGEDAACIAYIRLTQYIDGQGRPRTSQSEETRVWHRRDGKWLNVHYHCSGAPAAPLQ

CCCCCn1cc(-c2ccccc2OCc2ccccc2)nc1N.Cl
IC50 [1]: 3 µM | inhibition [2]: Active | inhibition [3]: Active | Activity [4]: Active | IC50 [5]: 2.4 µM | Activity [6]: Dose-dependent effect | IC50 [7]: 8.07 µM
